Columns and labels:
[1] = Precipitation on addition to culture medium; assay type: physicochemical; conditions: culture medium (RPMI 1640, 10% FBS)
[2] = test system: acetylated α-tubulin in human whole blood lymphocytes; test: Human whole blood assay, acetylated α-tubulin by flow cytometry; assay type: cell-based; conditions: 10 and 30 μM
Summary of the method: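 Whole blood from healthy volunteers (25 μL) was mixed with compound diluted in RPMI 1640/10% FBS, with 0.1% DMSO final in controls. Incubation was 30 min at 37°C/5% CO2, then 3.5 h more after adding medium. Cells were lysed/fixed 10 min at room temperature and permeabilised 20 min on ice. Staining used AF647-labelled anti-acetylated α-tubulin or isotype control, 20–30 min on ice. Flow cytometry used a lymphocyte gate.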

[3] = test system: SCG neurons expressing HSPB1^P182L; test: Axonal transport of mitochondria in SCG neurons expressing HSPB1 P182L; assay type: cell-based, mouse; conditions: 100 nM T-3796106, 250 nM T-3793168, 1 μM Tubastatin A
Summary of the method: (§1)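 Medium contained NGF, 10% FBS and 4 μM aphidicolin. Nuclei were microinjected with mutant human HSPB1 plus mito-EGFP (total DNA ≤0.05 μg/μL). Controls got DMSO. Spinning-disk confocal at 37°C/5% CO2, […], frames 1 s apart for 2 min, 4–5 neurons per dish. Difference Tracker counted moving particles per 1000 pixels.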

wild-type SCG neurons = test: Axonal transport of mitochondria in dissociated wild-type SCG neurons; assay type: cell-based, mouse; conditions: 100 nM T-3796106, 250 nM T-3793168, 1 μM Tubastatin A, 24 h
[4] = test system: SCG neurons expressing HSPB1^S135F; test: Axonal transport of mitochondria in SCG neurons expressing HSPB1 S135F; assay type: cell-based, mouse; conditions: 24 h, 100 nM T-3796106, 250 nM T-3793168, 1 μM Tubastatin A
Summary of the method: as §1

SMILES	Concentration showing some precipitate when added in the culture medium [1]	Levels of acetylated a-tubulin at 10 versus 30 μM [2]	Effect on mitochondrial movement [3]	Number, average and maximum velocity of axonally transported mitochondria (wild-type SCG neurons)	Average and maximum speed of mitochondria movement [4]	Rescue of anterograde mitochondrial transport (number of moving mitochondria) [4]
O=C(CCCCCCNC(=O)c1cnc(N(c2ccccc2)c2ccccc2)nc1)NO [ACY-1215]	300 µM	almost the same	–	–	–	–
CN1CCc2c(c3ccccc3n2Cc2ccc(C(=O)NO)cc2)C1 [Tubastatin A]	–	almost the same	no effect on mitochondrial movement	no significant change	unaffected by any of these treatments	rescue of anterograde axonal transport
